Converted amounts (≈) assume the structure as drawn.
Columns and labels:
[1] = species on record: Mus musculus; assay: Activation of UTRN promoter in mouse H2K cells assessed as upregulation of UTRN production after 48 hrs by luciferase reporter linked assay; assay type: functional, cell-based; conditions: Mus musculus, H2K, 48 h
Outline: (§1)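 H2K myoblasts stably carrying a utrophin (UTRN) promoter–luciferase reporter were plated 24 h before dosing and exposed to compound for 48 h. Luciferase was read by luminescence (Steady-Glo). The primary screen was at 10 μM and the secondary at six concentrations for EC50, both in triplicate. Non-EC50 values are % of the reference upregulator's maximum, given with the concentration at maximum.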

[2] = species on record: Mus musculus; assay: Activation of UTRN promoter in mouse H2K cells assessed as upregulation of UTRN production at 10 uM after 48 hrs by luciferase reporter linked assay; assay type: functional; outline: as §1
[3] = species on record: Mus musculus; assay: Activation of UTRN promoter in mouse H2K cells assessed as upregulation of UTRN production at 10 uM after 72 hrs by RT-PCR analysis; assay type: functional
Outline: (§2)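 H2K cells were seeded at 25000 per well, left 24 h, then dosed for 72 h in 1% DMSO final. Total RNA was extracted and reverse transcribed. qPCR used an amplicon spanning the UTRN exon 3–4 boundary, with β-actin as the endogenous control, and was quantified by ΔΔCT. Values are % UTRN relative to DMSO control (=100), with P value.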

[4] = Half life in mouse liver microsomes; assay type: ADME, Microsome
[5] = tested on: Mus musculus; assay: Tmax in CD1 mouse at 10 mg/kg, ip; assay type: ADME, organism-based; parameters: dose 10 mg/kg, route intraperitoneal; conditions: in vivo
Outline: (§3)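 Male CD1 mice were dosed i.p. at 10 mg/kg in 95% PBS containing 0.1% Tween 20 and 5% DMSO. Plasma was sampled at 5–360 or 5–480 min. AUC is in μg.min/mL. Half-life was not calculated where the log concentration–time plot lacked a linear region of at least three points.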

[6] = tested on: Mus musculus; assay: Cmax in CD1 mouse at 10 mg/kg, ip; assay type: ADME, organism-based; parameters: dose 10 mg/kg, route intraperitoneal; conditions: in vivo; outline: as §3
[7] = tested on: Mus musculus; assay: Half life in CD1 mouse at 10 mg/kg, ip; assay type: ADME, organism-based; parameters: dose 10 mg/kg, route intraperitoneal; conditions: in vivo; outline: as §3
[8] = tested on: Mus musculus; assay: AUC in CD1 mouse at 10 mg/kg, ip; assay type: ADME, organism-based, Plasma; parameters: dose 10 mg/kg, route intraperitoneal; conditions: in vivo; outline: as §3
[9] = Aqueous solubility of the compound by turbidimetry; assay type: physicochemical; conditions: buffer
Outline: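 Turbidimetric aqueous solubility, reported as the final test compound concentration.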

[10] = Half life in human liver microsomes; assay type: ADME, Microsome
[11] = species on record: Mus musculus; assay: Activation of UTRN promoter in mouse H2K cells assessed as upregulation of UTRN production at 3 uM after 48 hrs by luciferase reporter linked assay; assay type: functional; outline: as §1
[12] = species on record: Mus musculus; assay: Activation of UTRN promoter in mouse H2K cells assessed as upregulation of UTRN production at 3 uM after 72 hrs by RT-PCR analysis; assay type: functional; outline: as §2

Row | SMILES | EC50 [1] | further results
1 | CC(=O)Nc1ccc2oc(-c3ccccc3)nc2c1 | 3000 nM | 
2 | Cc1ccc(-c2nc3cc(NC(=O)C(C)C)ccc3o2)cc1 |  | Activity [2]: 95%
3 | Cc1cc2nc(-c3ccc(N)cc3O)oc2cc1C | 700 nM | Activity [3]: 144.8%; half-life [4]: 22 min; Tmax [5]: 5 min; Cmax [6]: 10.9 ng/mL; t1/2 [7]: 40.9 min; AUC [8]: 10 ng·h/mL; solubility kinetic [9]: 1 µM (≈ 0.254 µg/mL)
4 | CC(C)C(=O)N(C)c1ccc2oc(-c3ccc(Cl)cc3)nc2c1 | > 30000 nM | 
5 | CC(C)C(=O)Nc1ccc2oc(-c3ccc(Cl)cc3)nc2c1 | 400 nM | half-life [4]: 19.3 min; half-life [10]: 286 min; Tmax [5]: 15 min; Cmax [6]: 2807 ng/mL; t1/2 [7]: 136 min; AUC [8]: 3820 ng·h/mL; solubility kinetic [9]: 3 µM (≈ 0.944 µg/mL)
6 | CC(C)NC(=O)c1ccc2oc(-c3ccc(Cl)cc3)nc2c1 | > 30000 nM | 
7 | CC(C)S(=O)(=O)Nc1ccc2oc(-c3ccc(Cl)cc3)nc2c1 | > 30000 nM | 
8 | CC(C)CNc1ccc2oc(-c3ccc(Cl)cc3)nc2c1 | > 30000 nM | 
9 | C[C@H](N)C(=O)Nc1ccc2oc(-c3ccc(Cl)cc3)nc2c1 |  | Activity [11]: 35%
10 | CCC(=O)c1ccc2oc(-c3ccc(Cl)cc3)nc2c1 | 900 nM | half-life [4]: 13 min
11 | CC(C)C(=S)Nc1ccc2oc(-c3ccc(Cl)cc3)nc2c1 | > 30000 nM | 
12 | CC(C)C(=O)Nc1ccc2[nH]c(-c3ccc(Cl)cc3)nc2c1 | 10000 nM | 
13 | CC(C)C(=O)Nc1ccc2sc(-c3ccc(Cl)cc3)nc2c1 | 1200 nM | 
14 | CC(C)C(=O)Nc1ccc2oc(-c3ccc(Cl)cc3)cc2c1 | > 30000 nM | 
15 | CC(C)c1ccc2oc(-c3ccc(N)cc3O)nc2c1 | 1000 nM | 
16 | Nc1ccc(-c2nc3cc(N)ccc3o2)c(O)c1 | 3500 nM | 
17 | Nc1ccc2oc(-c3ccc(Cl)c(Cl)c3)nc2c1 |  | Activity [11]: 107%
18 | CC(C)C(=O)Nc1ccc2oc(-c3ccc(Cl)c(Cl)c3)nc2c1 | 1500 nM | Activity [12]: 128.2%
19 | CCC(=O)Nc1ccc2oc(-c3ccccc3)nc2c1 | 800 nM | 
20 | CCC(=O)Nc1ccc2oc(-c3ccc(Cl)cc3)nc2c1 |  | Activity [11]: 85%
21 | CCCC(=O)Nc1ccc2oc(-c3ccccc3)nc2c1 | 3000 nM | 

Row | SMILES | EC50 [1] | further results
22 | CC(C)C(=O)Nc1ccc2oc(-c3ccccc3)nc2c1 | 800 nM | 
23 | CCCCC(=O)Nc1ccc2oc(-c3ccccc3)nc2c1 |  | Activity [2]: 69%
24 | O=C(Nc1ccc2oc(-c3ccccc3)nc2c1)c1ccccc1 | > 30000 nM | 
25 | CCCC(=O)Nc1ccc2oc(-c3ccc(Cl)cc3)nc2c1 | 3500 nM | 
26 | O=C(Nc1ccc2oc(-c3ccc(Cl)cc3)nc2c1)c1ccccc1 | > 30000 nM | 
27 | O=C(Cc1ccccc1)Nc1ccc2oc(-c3ccc(Cl)cc3)nc2c1 | 5000 nM | 
28 | O=C(CCc1ccccc1)Nc1ccc2oc(-c3ccc(Cl)cc3)nc2c1 | > 30000 nM | 
29 | COc1ccc(-c2nc3cc(NC(=O)C(C)C)ccc3o2)cc1 |  | Activity [2]: 132%
30 | CCN(CC)c1ccc(-c2nc3cc(NC(=O)C(C)C)ccc3o2)cc1 |  | Activity [2]: 12%
31 | CC(C)C(=O)Nc1ccc2oc(-c3ccc(C(F)(F)F)cc3)nc2c1 |  | Activity [2]: 22%
32 | CC(C)C(=O)Nc1ccc2oc(-c3ccc(F)cc3)nc2c1 | 900 nM | half-life [4]: 16.1 min
33 | CC(C)C(=O)Nc1ccc2oc(-c3cccc(Cl)c3)nc2c1 | 4500 nM | 
34 | CC(C)C(=O)Nc1ccc2oc(-c3ccccc3Cl)nc2c1 | 1100 nM | 
35 | CC(C)C(=O)Nc1ccc2oc(-c3cccc(Cl)c3Cl)nc2c1 | 10000 nM | 
36 | CC(C)C(=O)Nc1ccc2oc(-c3ccc(Cl)cc3Cl)nc2c1 |  | Activity [2]: 53%
37 | CC(C)C(=O)Nc1ccc2oc(-c3cc(Cl)ccc3Cl)nc2c1 | > 30000 nM | 
38 | Cc1ccc(-c2nc3c(NC(=O)C(C)C)cccc3o2)cc1 | > 30000 nM | 
39 | CC(C)C(=O)Nc1ccc2nc(-c3ccc(Cl)cc3)oc2c1 | 3000 nM | 
40 | CC(C)C(=O)Nc1cc2oc(-c3ccc(Cl)cc3)nc2cc1Cl | > 30000 nM | 
41 | CC(C)C(=O)Nc1ccc2nc(-c3cccc(Cl)c3Cl)oc2c1 | > 30000 nM | 

— ChEMBL document CHEMBL1772981, “Discovery of 2-arylbenzoxazoles as upregulators of utrophin production for the treatment of Duchenne muscular dystrophy” (J Med Chem, 2011)
